Assay results from paper PMC8395708 (JACS Au, 2021).

Columns and labels:
[1] = molecular target: bovine serum albumin (BSA) (Bos taurus, UniProt P02769); test: Reaction of DNIC-1 with bovine serum albumin; type: binding; conditions: PBS pH 7.4, 37 °C, EPR
[2] = Effect of BSA or L-cysteine on degradation of DNIC-1 in PBS; type: physicochemical
How it was run: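 UV-vis stability: 25 μM test compound with 10 mg/mL BSA in PBS pH 7.4 at 37 °C under air. […] The same design was used with 150 μM L-cysteine instead of BSA, and with BSA under anaerobic conditions. Three independent experiments.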

[3] = NO release, Nitrate/Nitrite Colorimetric Assay; type: physicochemical; conditions: degradation of BSA-bound DNIC, PBS pH 7.4
How it was run: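 25 μM test compound was left to degrade under air for 2 d in 50 mM phosphate pH 7.4, SIF or SGFsp, or with BSA in PBS pH 7.4. For nitrate/nitrite, 10 μL sample was diluted in kit buffer with enzyme cofactor and nitrate reductase for 1 h at room temperature. NO equivalents were calculated from 0–35 μM nitrite/nitrate standard curves.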

[4] = type: in vivo, C57BL/6JNarl mice; conditions: mice, oral gavage 13.25 mg/kg

Chain of bovine serum albumin (BSA) (P02769 25-607): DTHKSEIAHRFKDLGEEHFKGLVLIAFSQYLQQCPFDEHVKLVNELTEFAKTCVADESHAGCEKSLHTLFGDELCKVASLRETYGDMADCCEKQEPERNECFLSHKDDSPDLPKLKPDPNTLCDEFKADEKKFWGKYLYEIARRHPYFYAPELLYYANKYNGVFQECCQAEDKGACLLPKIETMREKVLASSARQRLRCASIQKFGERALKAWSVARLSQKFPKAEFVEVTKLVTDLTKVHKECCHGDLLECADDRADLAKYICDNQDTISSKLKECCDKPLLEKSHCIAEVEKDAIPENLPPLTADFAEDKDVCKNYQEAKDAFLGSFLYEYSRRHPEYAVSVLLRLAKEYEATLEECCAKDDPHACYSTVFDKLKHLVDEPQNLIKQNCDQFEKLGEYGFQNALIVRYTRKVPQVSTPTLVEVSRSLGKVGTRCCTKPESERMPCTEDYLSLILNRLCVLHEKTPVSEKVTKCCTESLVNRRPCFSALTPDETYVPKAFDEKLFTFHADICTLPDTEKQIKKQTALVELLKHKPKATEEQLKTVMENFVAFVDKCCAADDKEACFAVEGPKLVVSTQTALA

Row | reaction time to plateau of BSA-bound DNIC formation [1] [min] | Substance | half-life of BSA-bound DNIC (UV-vis decay at 384 and 565 nm) ([2]; 25 μM DNIC-1 + 10 mg/mL BSA, PBS pH 7.4, aerobic, 37 °C) [h] | half-life of BSA-bound DNIC (decay of EPR signal) ([2]; 25 μM DNIC-1 + 50 mg/mL BSA, PBS pH 7.4, aerobic, 37 °C, EPR) [h] | stability under anaerobic condition ([2]; 10 mg/mL BSA, PBS pH 7.4, 37 °C, 24 h, anaerobic) | released nitric oxide [3] [equiv] | half-life in the small intestine [4] [h]
1 | 15 | [(NO)2Fe(SR)(BSA)] (R = CH2CH2OH) [BSA-bound DNIC] | 3.5 ± 0.3 | 3.5 ± 0.2 | No change of the UV–vis spectra | ~1.4 | –
2 | – | [(NO)2Fe(SR)(mucin)] (R = CH2CH2OH) [mucin-bound DNIC] | – | – | – | – | 3.0 ± 0.6
